Measured values reported in ChEMBL document CHEMBL2331331 (J Med Chem, 2013).
Calls of active or inactive are those of the source. No cut-off for these calls is given here.

What was measured:
[1] = target: Fibroblast growth factor receptor 2 (Homo sapiens, UniProt P21802); assay: Inhibition of FGFR2 (unknown origin)
Bel-7402 = assay: Cytotoxicity against human Bel7402 cells assessed as growth inhibition after 72 hrs by MTT assay; conditions: Bel-7402, 72 h
MV4-11 = assay: Antitumor activity against FLT3-ITD-positive human MV4-11 cells xenografted in NOD-SCID mouse assessed as tumor regression at 10 mg/kg/day, po administered 18 days measured every 3 days for 18 days; assay type: functional, organism-based
Method in brief: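 NOD-SCID mice (5–6 weeks) implanted sc with 1 × 10⁸/mL MV4-11 cells (100 μL) in serum-free medium. Grouped at 300–500 mm³, six per group, then dosed orally once daily for 18 days. Vehicle was 12.5% castor oil, 12.5% ethanol, 75% water. Tumor volume = long × short²/2, measured every 3 d.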

[2] = target: Serine/threonine-protein kinase pim-1 (Homo sapiens, UniProt P11309); assay: Inhibition of Pim-1 (unknown origin)
Chain of Serine/threonine-protein kinase pim-1 (P11309 whole entry): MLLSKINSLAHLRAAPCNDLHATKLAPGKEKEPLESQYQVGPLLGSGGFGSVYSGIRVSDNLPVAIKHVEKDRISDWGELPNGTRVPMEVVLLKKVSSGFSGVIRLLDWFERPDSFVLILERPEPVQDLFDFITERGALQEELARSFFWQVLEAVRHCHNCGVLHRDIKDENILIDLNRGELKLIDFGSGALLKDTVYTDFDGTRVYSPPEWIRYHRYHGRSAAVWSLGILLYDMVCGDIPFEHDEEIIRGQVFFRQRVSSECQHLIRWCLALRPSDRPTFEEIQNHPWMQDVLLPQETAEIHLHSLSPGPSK

Chain of Fibroblast growth factor receptor 2 (P21802 whole entry): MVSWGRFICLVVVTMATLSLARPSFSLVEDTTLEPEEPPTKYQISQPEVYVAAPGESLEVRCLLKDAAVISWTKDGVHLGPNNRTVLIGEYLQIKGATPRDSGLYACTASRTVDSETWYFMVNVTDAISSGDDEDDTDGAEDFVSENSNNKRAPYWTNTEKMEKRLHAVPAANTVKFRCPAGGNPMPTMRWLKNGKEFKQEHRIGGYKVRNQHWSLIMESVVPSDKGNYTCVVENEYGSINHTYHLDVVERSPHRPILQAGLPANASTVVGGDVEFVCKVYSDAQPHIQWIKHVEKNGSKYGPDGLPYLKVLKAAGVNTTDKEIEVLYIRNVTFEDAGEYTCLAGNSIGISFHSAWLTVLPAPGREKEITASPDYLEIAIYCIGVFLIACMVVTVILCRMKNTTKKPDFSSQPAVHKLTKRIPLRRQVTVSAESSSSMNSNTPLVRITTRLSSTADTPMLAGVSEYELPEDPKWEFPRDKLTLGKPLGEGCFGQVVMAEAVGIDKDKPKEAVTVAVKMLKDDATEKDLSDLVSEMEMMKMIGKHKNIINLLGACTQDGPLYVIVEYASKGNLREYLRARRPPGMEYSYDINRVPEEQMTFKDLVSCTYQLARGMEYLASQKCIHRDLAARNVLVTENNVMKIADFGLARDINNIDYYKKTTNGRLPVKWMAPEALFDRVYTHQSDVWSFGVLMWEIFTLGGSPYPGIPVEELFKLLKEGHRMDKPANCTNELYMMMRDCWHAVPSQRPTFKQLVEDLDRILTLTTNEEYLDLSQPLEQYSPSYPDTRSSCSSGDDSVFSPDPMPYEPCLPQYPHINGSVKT

IC50 [1]: 1.81 µM
IC50 [2]: > 10 µM
SMILES: O=C(Nc1ccc(Oc2ncnc3[nH]ncc23)cc1)Nc1ccc(Cl)c(C(F)(F)F)c1
IC50 (Bel-7402): > 10 µM
Activity (MV4-11): Active
